pIC50: −log10 of the molar value. Calls of active or inactive are those of the source. The rule behind the calls is not given here.
Legend:
Plasmodium falciparum [1] = experiment: Inhibition of Plasmodium falciparum falcipain
[2] = Inhibition of beta-haematin formation at 100 uM after 24 hrs by microtiter plate assay; format: functional
[3] = system: Radical scavenging activity; experiment: Antioxidant activity assessed as DPPH radical scavenging activity at 80 uM after 30 mins; format: functional
Method in brief: (§1)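 Compounds added to DPPH• in methanol, kept in the dark at room temperature for 30 min, absorbance read at 540 nm. Scavenging given as % decrease in absorbance relative to a drug-free DPPH• control, with a MeOH/DMSO background control. Ascorbic acid as comparator; triplicate.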

Plasmodium falciparum [4] = experiment: Antimicrobial activity against chloroquine-sensitive Plasmodium falciparum 3D7 assessed as inhibition of [3H] hypoxanthine incorporation after 24 hrs by scintillation counting; format: functional, organism-based
Method in brief: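 Synchronized ring-stage 3D7 culture at 0.5% parasitemia and 1% haematocrit in supplemented RPMI-1640, exposed to serially diluted DMSO stocks for 24 h. [3H]-hypoxanthine added at 0.5 µCi/well for a further 24 h, then DNA harvested onto filter mats and counted by β-scintillation. IC50 from log sigmoid dose-response curves. At least triplicate; chloroquine and quinine as references.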

Entamoeba histolytica [5] = experiment: […] activity against Entamoeba histolytica HM-1:IMSS trophozoites after 72 hrs by microdilution method; format: functional, organism-based
Method in brief: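 E. histolytica trophozoites in TYIS-33 medium; DMSO stocks (1 mg/mL) twofold serially diluted, 1.7×10^4 amoebae/well, nitrogen-gassed, 37 °C for 72 h. Methanol-fixed, eosin-stained, dye released in 0.1 N NaOH, OD 490 nm. Triplicate per concentration, repeated thrice. % inhibition vs log concentration, IC50 from linear regression; metronidazole as reference.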

Plasmodium falciparum [6] = experiment: Inhibition of Plasmodium falciparum cysteine protease
Plasmodium falciparum [7] = experiment: Antimicrobial activity against chloroquine-sensitive Plasmodium falciparum 3D7 assessed as inhibition of [3H] hypoxanthine incorporation at 100 uM after 24 hrs by scintillation counting; format: functional
[8] = Inhibition of beta-haematin formation after 24 hrs by microtiter plate assay; format: functional
Method in brief: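 Compound mixed with haemin (1 mg/mL in DMSO), water and 0.5 M acetate buffer at pH 4.7, then incubated 24 h. Unreacted haemin removed by three DMSO washes with centrifugation at 1500 g. β-haematin dissolved in 2 M NaOH, diluted twofold, absorbance read at 405 nm. IC50 taken from the data. Chloroquine and quinine as positive controls; at least triplicate.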

[9] = Toxicity in human RBC assessed as hemolysis at 100 uM after 48 hrs; format: cell-based, Erythrocyte; conditions: red blood cells (RBC), read-out: Activity
Method in brief: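 Fresh human red blood cells at 1% haematocrit in culture medium, incubated 48 h with compound at 100 μM, absorbance read at 412 nm. % haemolysis calculated against 0.5% Triton X100 as the 100% control. At least triplicate, mean ± s.d.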

MCF7 [10] = experiment: Cytotoxicity against human MCF7 cells after 48 hrs by MTT assay; format: cell-based; conditions: MCF7, 48 h
Method in brief: (§2)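 MCF-7 cells grown in DMEM with 10% FCS and penicillin/streptomycin, seeded at 1.2×10^4 cells/well and grown 48 h before treatment. Stocks prepared in 20% (v/v) DMSO and diluted in medium. After 48 h at 37 °C, MTT (5 mg/mL) added for 4 h, formazan dissolved in DMSO, A570 read with 655 nm reference. Viability relative to untreated cells; triplicate.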

Entamoeba histolytica [11] = experiment: Ratio of metronidazole IC50 to compound IC50 for Entamoeba histolytica HM-1:IMSS trophozoites; format: functional
Plasmodium falciparum [12] = experiment: Antimicrobial activity against chloroquine-resistant Plasmodium falciparum FCB1; format: functional, organism-based; conditions: FcB1/Columbia
[13] = system: Radical scavenging activity; experiment: Antioxidant activity assessed as DPPH radical scavenging activity after 30 mins; format: functional; method in brief: as §1
[14] = Cytotoxicity against human MCF7 cells assessed as cell growth inhibition at 50 uM after 48 hrs by MTT assay; format: cell-based; conditions: read-out: GI; method in brief: as §2
MCF7 [15] = experiment: Cytotoxicity against human MCF7 cells assessed as cell growth inhibition after 48 hrs by MTT assay; format: cell-based; conditions: mcf7, 48 h; method in brief: as §2
[16] = Cytotoxicity against human MCF7 cells assessed as cell growth inhibition at 100 uM after 48 hrs by MTT assay; format: cell-based; conditions: read-out: GI; method in brief: as §2

For `C/C(=C\c1cc2ccccc2nc1Cl)C(=O)c1cccc(Br)c1`, the inhibition (Plasmodium falciparum [1]) was “inactive”, the inhibition [2] was 9.35% and the Activity [3] was 1.43%. For the same molecule, the pIC50 (Plasmodium falciparum [4]) was under 4.00, the pIC50 (Entamoeba histolytica [5]) was 5.44 and the inhibition (Plasmodium falciparum [6]) was “inactive”. The inhibition at 100 µM (Plasmodium falciparum [7]) was 34.3%, the pIC50 [8] was under 4.00 and the hemolysis at 48 h, 100 µM [9] was 2.17%.
In the case of `O=C(/C=C/c1cc2ccccc2nc1Cl)c1ccc(Br)cc1`, the inhibition (Plasmodium falciparum [1]) was “inactive”, the inhibition [2] was 13.6% and the pIC50 (Plasmodium falciparum [4]) was 4.35. For the same molecule, the pIC50 (Entamoeba histolytica [5]) was 5.47, the inhibition (Plasmodium falciparum [6]) was “inactive” and the pIC50 [8] was under 4.00. For the same molecule, the hemolysis at 48 h, 100 µM [9] was 2.2%.
In the case of `Cc1ccc2nc(Cl)c(/C=C/C(=O)c3cccc(Br)c3)cc2c1`, the inhibition (Plasmodium falciparum [1]) was “inactive”, the inhibition [2] was 14.9% and the pIC50 (MCF7 [10]) was under 4.00. For the same molecule, the pIC50 (Plasmodium falciparum [4]) was 4.30, the pIC50 (Entamoeba histolytica [5]) was 5.99 and the inhibition (Plasmodium falciparum [6]) was “inactive”. It also gave a pIC50 [8] of under 4.00 and a hemolysis at 48 h, 100 µM [9] of 1.68%.
In the case of `C/C(=C\c1cc2ccc(C)cc2nc1Cl)C(=O)c1cccc(Br)c1`, the inhibition (Plasmodium falciparum [1]) was “inactive”, the inhibition [2] was 10.5% and the pIC50 (MCF7 [10]) was under 4.00. The Activity [3] was 2.27%, the pIC50 (Plasmodium falciparum [4]) was 4.33 and the pIC50 (Entamoeba histolytica [5]) was 7.05. The inhibition (Plasmodium falciparum [6]) was “inactive”, the “Ratio IC50” value (Entamoeba histolytica [11]) was 16 and the pIC50 [8] was under 4.00. For the same molecule, the hemolysis at 48 h, 100 µM [9] was 1.04%.
In the case of `C/C(=C\c1cc2cc(C)ccc2nc1Cl)C(=O)c1cccc(Cl)c1`, the inhibition (Plasmodium falciparum [1]) was “inactive”, the inhibition [2] was 14.4% and the pIC50 (MCF7 [10]) was under 4.00. The pIC50 (Plasmodium falciparum [4]) was under 4.00, the pIC50 (Entamoeba histolytica [5]) was 7.22 and the inhibition (Plasmodium falciparum [6]) was “inactive”. The inhibition at 100 µM (Plasmodium falciparum [7]) was 8.74%, the pIC50 [8] was under 4.00 and the hemolysis at 48 h, 100 µM [9] was 1.24%.
For `C/C(=C\c1cc2cc(C)ccc2nc1Cl)C(=O)c1cccc(Br)c1`, the inhibition (Plasmodium falciparum [1]) was “inactive”, the inhibition [2] was 13.3% and the pIC50 (Plasmodium falciparum [4]) was under 4.00. The pIC50 (Entamoeba histolytica [5]) was 5.55, the inhibition (Plasmodium falciparum [6]) was “inactive” and the inhibition at 100 µM (Plasmodium falciparum [7]) was 51.1%. It also gave a pIC50 [8] of under 4.00 and a hemolysis at 48 h, 100 µM [9] of 1.53%.
With `O=C(/C=C/c1cc2ccccc2nc1Cl)c1ccc(Cl)cc1` the inhibition (Plasmodium falciparum [1]) was “inactive”, the inhibition [2] was 19.5% and the pIC50 (MCF7 [10]) was under 4.00. The pIC50 (Plasmodium falciparum [12]) was under 3.70, the Activity [3] was 3.69% and the pIC50 (Plasmodium falciparum [4]) was 4.41. For the same molecule, the pIC50 (Entamoeba histolytica [5]) was 7.30, the inhibition (Plasmodium falciparum [6]) was “inactive” and the Ratio IC50 (Entamoeba histolytica [11]) was 29.2. For the same molecule, the pIC50 [8] was under 4.00 and the hemolysis at 48 h, 100 µM [9] was 1.74%.
In the case of `O=C(/C=C/c1cc2ccccc2nc1Cl)c1cccc(Br)c1`, the inhibition (Plasmodium falciparum [1]) was “inactive”, the inhibition [2] was 16% and the pIC50 (Plasmodium falciparum [4]) was under 4.00. The pIC50 (Entamoeba histolytica [5]) was 5.46, the inhibition (Plasmodium falciparum [6]) was “inactive” and the inhibition at 100 µM (Plasmodium falciparum [7]) was 61.2%. For the same molecule, the pIC50 [8] was under 4.00 and the hemolysis at 48 h, 100 µM [9] was 1.38%.
With `Cc1ccc2cc(/C=C/C(=O)c3ccc(Cl)cc3)c(Cl)nc2c1` the inhibition (Plasmodium falciparum [1]) was “inactive”, the pIC50 (Plasmodium falciparum [12]) was under 3.70 and the pIC50 (Entamoeba histolytica [5]) was 5.16. For the same molecule, the inhibition (Plasmodium falciparum [6]) was “inactive”.
In the case of `C/C(=C\c1cc2ccc(C)cc2nc1Cl)C(=O)c1cccc(Cl)c1`, the inhibition (Plasmodium falciparum [1]) was “inactive”, the inhibition [2] was 5.64% and the Activity [3] was 0.78%. For the same molecule, the pIC50 (Plasmodium falciparum [4]) was 4.30, the pIC50 (Entamoeba histolytica [5]) was 5.15 and the inhibition (Plasmodium falciparum [6]) was “inactive”. The pIC50 [8] was under 4.00 and the hemolysis at 48 h, 100 µM [9] was 1.44%.
`O=C1O[C@H]([C@@H](O)CO)C(O)=C1O` [ASCORBIC ACID] showed a pIC50 [13] of 4.70.
For `Cc1ccc2cc(/C=C/C(=O)c3ccccn3)c(Cl)nc2c1`, the inhibition (Plasmodium falciparum [1]) was “inactive”, the inhibition [2] was 15% and the pIC50 (MCF7 [10]) was 4.12. The pIC50 (Plasmodium falciparum [4]) was 4.50, the pIC50 (Entamoeba histolytica [5]) was 7.30 and the inhibition (Plasmodium falciparum [6]) was “inactive”. For the same molecule, the inhibition at 48 h, 50 µM [14] was 36%, the Activity (MCF7 [15]) was “Dose-dependent effect” and the Ratio IC50 (Entamoeba histolytica [11]) was 29.2. The inhibition at 48 h, 100 µM [16] was 66%, the pIC50 [8] was under 4.00 and the hemolysis at 48 h, 100 µM [9] was 0.47%.
In the case of `Cc1ncc([N+](=O)[O-])n1CCO` [METRONIDAZOLE], the pIC50 (MCF7 [10]) was under 4.00 and the pIC50 (Entamoeba histolytica [5]) was 5.84.
`CCN(CC)CCCC(C)Nc1ccnc2cc(Cl)ccc12` (configuration not stated) [CHLOROQUINE] showed an Activity [3] of 4.06%, a pIC50 [8] of 4.60 and a hemolysis at 48 h, 100 µM [9] of 0.72%.
For `O=C(/C=C/c1cc2ccccc2nc1Cl)c1ccccn1`, the inhibition (Plasmodium falciparum [1]) was “inactive”, the inhibition [2] was 12.3% and the pIC50 (Plasmodium falciparum [4]) was 4.50. The pIC50 (Entamoeba histolytica [5]) was 5.28, the inhibition (Plasmodium falciparum [6]) was “inactive” and the pIC50 [8] was under 4.00. For the same molecule, the hemolysis at 48 h, 100 µM [9] was 1.1%.
For `Cc1ccc2cc(/C=C/C(=O)c3cccc(Br)c3)c(Cl)nc2c1`, the inhibition (Plasmodium falciparum [1]) was “inactive”, the inhibition [2] was 27.5% and the pIC50 (Plasmodium falciparum [4]) was 4.22. For the same molecule, the pIC50 (Entamoeba histolytica [5]) was 5.12, the inhibition (Plasmodium falciparum [6]) was “inactive” and the pIC50 [8] was under 4.00. The hemolysis at 48 h, 100 µM [9] was 1.09%.
In the case of `C=C[C@H]1CN2CC[C@H]1C[C@H]2[C@H](O)c1ccnc2ccc(OC)cc12` [QUININE], the Activity [3] was 2.65%, the pIC50 (Plasmodium falciparum [4]) was 6.85 and the pIC50 [8] was 4.18.
Work on `C=C[C@H]1C[N@@]2CC[C@H]1C[C@H]2[C@H](O)c1ccnc2ccc(OC)cc12` [QUININE] yielded a hemolysis at 48 h, 100 µM [9] of 1.22%.
With `Cc1ccc2nc(Cl)c(/C=C/C(=O)c3ccc(Br)cc3)cc2c1` the inhibition (Plasmodium falciparum [1]) was “inactive”, the inhibition [2] was 55.4% and the pIC50 (Plasmodium falciparum [4]) was 4.13. The pIC50 (Entamoeba histolytica [5]) was 5.39, the inhibition (Plasmodium falciparum [6]) was “inactive” and the pIC50 [8] was under 4.00. It also gave a hemolysis at 48 h, 100 µM [9] of 1.4%.
With `Cc1ccc2nc(Cl)c(/C=C/C(=O)c3ccccn3)cc2c1` the inhibition (Plasmodium falciparum [1]) was “inactive”, the inhibition [2] was 11.5% and the pIC50 (Plasmodium falciparum [4]) was 4.50. The pIC50 (Entamoeba histolytica [5]) was 5.84, the inhibition (Plasmodium falciparum [6]) was “inactive” and the pIC50 [8] was under 4.00. For the same molecule, the hemolysis at 48 h, 100 µM [9] was 1.55%.

Source: ChEMBL document CHEMBL1781903, “Antiprotozoal activity of chloroquinoline based chalcones” (Eur J Med Chem, 2011)
